One block for each molecule: values may come before it.
Tests used:
[1] = biological target: T1, ATM (Homo sapiens, UniProt Q13315); assay: ATM-SPARK reporter imaging in living HEK293 cells, ATM activated by etoposide; type: cell-based
[2] = biological target: T1, ATM; assay: Western blot of phosphorylated ATM; type: cell-based
Procedure, shortened: (§1)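 HEK293 cells were pretreated 1 h with a test compound titration starting at 1 μM, then given NCS (500 ng/ml) for 1 h. Lysates were resolved on 4–12% bis-tris gels, probed with primary antibodies (1:1000) and HRP secondaries, and detected by ECL on film. The phospho/total band ratio was normalized to DMSO-treated cells. IC50 was obtained by nonlinear fit.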

[3] = biological target: ATR (Homo sapiens, UniProt Q13535); assay: Western blot of phosphorylated ATR; type: cell-based; details: HEK293 cells, NCS-induced DNA damage
Procedure, shortened: as §1

[4] = biological target: DNA-PK (Homo sapiens, UniProt P78527); assay: Western blot of phosphorylated DNA-PK; type: cell-based; details: HEK293 cells, NCS-induced DNA damage
Procedure, shortened: as §1

[5] = system: HeLa cells; assay: HeLa cell growth assay; type: cell-based, human
[6] = biological target: T1, ATM; assay: ATM-SPARK ATM activity in HeLa or T98G cancer cells preincubated with inhibitor; type: cell-based; details: HeLa and T98G cells, ATM activated using etoposide
[7] = system: ATM-deficient MDA-MB-231 cells; assay: Growth inhibition with NCS in ATM-deficient MDA-MB-231 cells; type: cell-based, human; details: ATM-deficient cell line
[8] = biological target: T1, ATM; assay: ATM-SPARK activation by DNA-damaging drugs in U87 cells; type: cell-based
[9] = biological target: T1, ATM; type: cell-based; details: HEK293 cells preincubated with NCS

T1 sequence (Q13315 whole entry): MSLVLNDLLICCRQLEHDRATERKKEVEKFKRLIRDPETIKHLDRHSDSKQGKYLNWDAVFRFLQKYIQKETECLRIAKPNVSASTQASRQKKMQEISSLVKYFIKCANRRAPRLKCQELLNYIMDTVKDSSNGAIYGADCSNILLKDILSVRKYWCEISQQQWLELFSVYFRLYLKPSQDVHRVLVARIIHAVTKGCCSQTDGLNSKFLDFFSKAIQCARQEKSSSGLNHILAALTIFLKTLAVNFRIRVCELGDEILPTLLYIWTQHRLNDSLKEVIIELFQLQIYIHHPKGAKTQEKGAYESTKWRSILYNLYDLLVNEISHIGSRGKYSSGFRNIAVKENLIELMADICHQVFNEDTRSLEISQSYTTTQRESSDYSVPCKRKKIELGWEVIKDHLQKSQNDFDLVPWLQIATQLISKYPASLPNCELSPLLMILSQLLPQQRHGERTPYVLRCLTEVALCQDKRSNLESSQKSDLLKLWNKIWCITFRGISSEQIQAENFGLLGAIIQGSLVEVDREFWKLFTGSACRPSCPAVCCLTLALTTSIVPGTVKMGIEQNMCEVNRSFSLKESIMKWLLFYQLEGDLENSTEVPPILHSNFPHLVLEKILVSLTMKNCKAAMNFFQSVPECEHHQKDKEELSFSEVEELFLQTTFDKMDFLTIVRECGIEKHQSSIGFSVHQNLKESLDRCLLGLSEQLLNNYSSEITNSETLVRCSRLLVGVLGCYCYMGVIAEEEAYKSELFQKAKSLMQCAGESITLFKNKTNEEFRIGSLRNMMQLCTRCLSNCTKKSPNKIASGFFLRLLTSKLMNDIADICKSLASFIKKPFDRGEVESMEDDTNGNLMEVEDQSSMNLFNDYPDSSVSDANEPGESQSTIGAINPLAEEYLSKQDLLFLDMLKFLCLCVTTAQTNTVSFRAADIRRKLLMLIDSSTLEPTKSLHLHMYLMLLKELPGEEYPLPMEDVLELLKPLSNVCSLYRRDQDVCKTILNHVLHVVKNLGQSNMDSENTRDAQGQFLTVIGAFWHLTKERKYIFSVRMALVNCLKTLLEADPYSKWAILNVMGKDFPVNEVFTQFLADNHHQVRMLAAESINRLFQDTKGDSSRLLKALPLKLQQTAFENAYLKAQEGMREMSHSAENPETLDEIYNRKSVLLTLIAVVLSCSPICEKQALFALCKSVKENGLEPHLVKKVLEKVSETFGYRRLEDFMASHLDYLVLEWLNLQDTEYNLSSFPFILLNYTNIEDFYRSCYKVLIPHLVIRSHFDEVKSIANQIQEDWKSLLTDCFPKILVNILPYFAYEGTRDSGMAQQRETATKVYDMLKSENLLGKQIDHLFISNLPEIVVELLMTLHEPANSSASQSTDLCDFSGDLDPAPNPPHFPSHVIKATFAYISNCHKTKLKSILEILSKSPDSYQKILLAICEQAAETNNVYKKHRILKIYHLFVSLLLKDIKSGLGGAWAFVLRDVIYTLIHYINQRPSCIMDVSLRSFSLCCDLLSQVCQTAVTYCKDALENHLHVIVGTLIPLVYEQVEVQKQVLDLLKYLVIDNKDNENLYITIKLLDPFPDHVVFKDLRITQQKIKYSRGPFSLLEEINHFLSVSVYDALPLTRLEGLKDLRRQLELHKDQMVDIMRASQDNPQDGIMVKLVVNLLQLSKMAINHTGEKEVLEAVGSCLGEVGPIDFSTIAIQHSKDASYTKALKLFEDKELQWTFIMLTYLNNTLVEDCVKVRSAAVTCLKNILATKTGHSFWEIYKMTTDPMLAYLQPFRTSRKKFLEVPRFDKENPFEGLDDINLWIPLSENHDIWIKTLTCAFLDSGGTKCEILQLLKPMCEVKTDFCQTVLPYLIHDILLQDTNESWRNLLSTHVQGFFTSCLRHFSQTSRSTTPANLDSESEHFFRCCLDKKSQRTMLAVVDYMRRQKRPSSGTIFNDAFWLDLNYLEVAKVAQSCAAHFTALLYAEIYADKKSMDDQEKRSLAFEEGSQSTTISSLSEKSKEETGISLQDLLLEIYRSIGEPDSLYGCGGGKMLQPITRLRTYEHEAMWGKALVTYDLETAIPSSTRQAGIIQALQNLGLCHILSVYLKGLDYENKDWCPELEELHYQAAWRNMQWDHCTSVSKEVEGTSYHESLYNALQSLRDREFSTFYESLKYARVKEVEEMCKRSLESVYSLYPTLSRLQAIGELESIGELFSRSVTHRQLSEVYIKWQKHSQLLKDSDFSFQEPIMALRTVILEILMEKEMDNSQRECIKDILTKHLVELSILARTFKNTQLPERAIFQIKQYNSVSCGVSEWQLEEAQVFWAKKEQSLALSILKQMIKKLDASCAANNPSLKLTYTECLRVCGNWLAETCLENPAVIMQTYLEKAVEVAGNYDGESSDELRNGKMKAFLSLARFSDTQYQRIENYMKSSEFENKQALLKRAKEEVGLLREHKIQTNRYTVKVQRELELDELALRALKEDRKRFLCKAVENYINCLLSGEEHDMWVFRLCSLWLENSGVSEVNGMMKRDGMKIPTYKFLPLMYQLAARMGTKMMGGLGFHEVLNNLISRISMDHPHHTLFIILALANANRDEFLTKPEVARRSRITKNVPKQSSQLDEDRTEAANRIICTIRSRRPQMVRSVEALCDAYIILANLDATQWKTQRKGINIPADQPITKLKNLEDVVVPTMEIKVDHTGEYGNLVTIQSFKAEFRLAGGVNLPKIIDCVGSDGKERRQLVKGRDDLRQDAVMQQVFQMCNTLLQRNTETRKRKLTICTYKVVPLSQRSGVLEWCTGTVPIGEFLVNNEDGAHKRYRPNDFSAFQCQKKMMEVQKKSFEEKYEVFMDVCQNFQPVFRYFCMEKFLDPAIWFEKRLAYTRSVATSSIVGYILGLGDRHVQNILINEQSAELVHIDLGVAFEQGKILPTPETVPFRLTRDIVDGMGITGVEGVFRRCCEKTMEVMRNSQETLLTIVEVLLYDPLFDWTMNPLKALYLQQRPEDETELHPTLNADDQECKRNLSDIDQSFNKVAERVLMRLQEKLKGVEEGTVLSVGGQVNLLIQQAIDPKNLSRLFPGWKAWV

- IC50 [2]: 3.1 ± 0.8 nM
- activity against ATM in cancer cells (ATM-SPARK) [6]: potent activity against ATM
Molecule: COc1ccc(-c2ccc3ncc4c(c3c2)n(-c2ccc(N3CCNCC3)c(C(F)(F)F)c2)c(=O)n4C)cn1 [BGT226]
- inhibition of ATR (pATR 1989 Western blot) [3]: no inhibitory activity
- fold lower activity against DNA-PK than against ATM [4]: 30 fold
- sensitization of growth inhibition in response to NCS treatment ([5]; NCS + 4 nM or 11 nM inhibitor (fig. S26)): sensitizes
- effect in growth inhibition when combined with NCS [7]: lost

- half-time of ATM-SPARK droplet disassembly [9]: ~ 1.5 min
- time to disassembly of ATM-SPARK reporter droplets after inhibitor addition [9]: ≤ 4 min
Molecule: O=c1cc(-c2cccc3c2Sc2ccccc2S3)oc(N2CCOCC2)c1 [KU-55933]

The remaining lines, values behind:

Molecule: CN1CCN(c2ccc(-n3cc(-c4ccncc4OCC4CCNCC4)cn3)cc2)CC1 [MELK-8A]
- inhibitory activity against ATM (ATM-SPARK signal) [1]: no activity against ATM

Molecule: neocarzinostatin [NCS]
- inhibition of cancer cell proliferation by NCS itself ([5]; NCS 180 ng/ml, 3 days): ~ 35%

Molecule: CC[C@@]1(O)C(=O)OCc2c1cc1n(c2=O)Cc2cc3ccccc3nc2-1 [camptothecin]
- activation of ATM (ATM-SPARK signal) [8]: failed to activate ATM

Molecule: O=C1NC(=O)/C(=C\c2ccc3nccnc3c2)S1 [AS605240]
- ATM activity in inhibitor-incubated cells (ATM-SPARK signal), screening ([1]; 1 μM compound): blocked ATM
